Results on five molecules are retold here after article PMC12667952 (bioRxiv, 2025).

In one data set the test system is C57BL/6J mice. Nature of the data set: Conditioned place preference. It counts as in vivo, mouse. Conditions: 10 mg/kg, i.p., positive control.
Data set [1] concerns the target T1, hGlyT2^WT (Homo sapiens, UniProt Q9Y345).
T1 sequence (Q9Y345 1-797): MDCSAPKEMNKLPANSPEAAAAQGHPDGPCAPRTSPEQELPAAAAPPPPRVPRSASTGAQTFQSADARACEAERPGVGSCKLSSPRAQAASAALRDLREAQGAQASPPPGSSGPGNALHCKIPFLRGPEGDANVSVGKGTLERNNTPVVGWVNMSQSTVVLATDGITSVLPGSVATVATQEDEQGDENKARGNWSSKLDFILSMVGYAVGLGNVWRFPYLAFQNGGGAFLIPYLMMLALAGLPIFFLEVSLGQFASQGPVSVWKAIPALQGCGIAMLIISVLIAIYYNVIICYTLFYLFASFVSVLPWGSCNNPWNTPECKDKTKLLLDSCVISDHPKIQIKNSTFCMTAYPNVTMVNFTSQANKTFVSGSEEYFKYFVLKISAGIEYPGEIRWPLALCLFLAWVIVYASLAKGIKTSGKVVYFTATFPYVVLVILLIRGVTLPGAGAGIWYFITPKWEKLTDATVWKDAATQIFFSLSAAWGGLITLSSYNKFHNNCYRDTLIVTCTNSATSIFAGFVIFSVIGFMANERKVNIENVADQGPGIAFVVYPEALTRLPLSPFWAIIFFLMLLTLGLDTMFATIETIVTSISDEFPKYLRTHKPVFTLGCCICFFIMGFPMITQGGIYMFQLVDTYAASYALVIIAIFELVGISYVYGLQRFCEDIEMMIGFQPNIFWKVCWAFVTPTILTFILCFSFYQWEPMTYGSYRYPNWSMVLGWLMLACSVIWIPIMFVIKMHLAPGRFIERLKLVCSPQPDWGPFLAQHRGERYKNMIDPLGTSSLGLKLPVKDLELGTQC
Briefly: Sodium dependence of inhibition of glycine transport currents. It counts as cell-based. Conditions: IC50 at 100 mM Na+, 100 mM Na+, 300 μM glycine.

In data set [2] the test system is mice. Particulars: 50 mg/kg; cited from earlier work.
Data set [3] has as its target T2, hGlyT2^W215F (Homo sapiens, UniProt Q9Y345, W215F).
T2 sequence (Q9Y345 1-797 W215F): T1 sequence (Q9Y345 1-797) with W215F
Briefly: Reversibility. Format: cell-based.

The conditions of data set [4]: cited from earlier work.
The target of data set [5] is T3, hGlyT2^D633E (Homo sapiens, UniProt Q9Y345, D633E).
T3 sequence (Q9Y345 1-797 D633E): T1 sequence (Q9Y345 1-797) with D633E
Nature of the data set: Reversibility. It counts as cell-based.

Data set [6] deals with mice. Conditions: 50 mg/kg; cited from earlier work. This is another data set of the same source.
The target of data set [7] is T3, hGlyT2^D633E. Format: cell-based.
Data set [8] has as its target T1, hGlyT2^WT. Briefly: Reversibility. Format: cell-based. An outline of the steps: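 Xenopus oocytes injected with 20 ng hGlyT2 WT cRNA and held 3–6 days at 18 °C. Glycine currents recorded by two-electrode voltage clamp at −60 mV. Test compound applied at a single concentration (10 μM maximum), then washed out. Recovery of 30 µM glycine-evoked currents followed to 30 min, normalised to pre-inhibitor current. n ≥ 5 from at least two frogs.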

Data set [9] deals with T1, hGlyT2^WT. Format: cell-based.
Data set [10] addresses T2, hGlyT2^W215F. It counts as cell-based.
The test system of another data set is GlyT2. Conditions: read-out: IC50 for GlyT2; cited from earlier work.
In the next data set the test system is CCI mice. Briefly: Cold allodynia. Particulars: control compound gabapentin 100 mg/kg, by 2-hour time point. It counts as in vivo, mouse. An outline of the steps: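 CCI mice tested 14 days after surgery. […] Acetone-evoked cold allodynia scored before surgery, at t = 0 before dosing, and at 0.5, 1, 1.5, 2, 4 and 6 h. Expressed as % of maximal possible responses. Two-way ANOVA with Dunnett's test versus vehicle.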

Numbering of substitutions follows the chain as printed. Read-outs that look alike come from different tables or passages of the source.

`CN1CC[C@]23c4c5ccc(O)c4O[C@H]2[C@@H](O)C=C[C@H]3[C@H]1C5` [morphine, reference compound]: in the data set with C57BL/6J mice, the “Preference for the paired chamber” value was “significant increase in preference for the paired chamber”.
Turning to `COc1cc(C(=O)NCC2(N(C)C)CCCC2)cc(OC)c1OCc1ccccc1` [ORG25543, 4-(benzyloxy)-N-{[1-(dimethylamino)cyclopentyl]methyl}-3,5-dimethoxybenzamide, reference compound], the IC50 against hGlyT2^WT [1] turned out to be 17.6 nM; at hGlyT2^WT [9] it was 11.4 nM. In addition, the “Side effects coinciding with analgesic dose” value in the data set with mice [2] was “near-complete loss of rotarod performance, seizures and in one case, lethality”. Further, the “Washout of inhibitor from hGlyT2^W215F” value on hGlyT2^W215F [3] is recorded as “significantly increased the rate of ORG25543 washout”. Also, the “Effects on inflammatory and acute nociceptive pain thresholds” value in [4] is given as “no effects”. In addition, the “Washout of inhibitor from hGlyT2^D633E” value at hGlyT2^D633E [5] is reported as “recovery from ORG25543 within five minutes”. For the same molecule, the Mechanical allodynia result in the data set with mice [6] is on record as “reversed mechanical allodynia”. The “Reduction in potency of inhibition, D633E versus WT” value on hGlyT2^D633E [7] is ~ 14 fold. Besides, the “Glycine currents restored, of pre-inhibitor levels” value at hGlyT2^WT [8] (after 30 minutes washout) is recorded as 12.5%. Also, the “Reversibility of inhibition (recovery of glycine-induced currents)” value at hGlyT2^WT [8] (washout, hGlyT2^WT) is recorded as “minimal restoration of glycine-induced currents 30-minutes post-ORG25543”. Also, the “Decrease in potency of inhibition, W215F versus WT” value at hGlyT2^W215F [10] was “~three-fold”.
For `CCCCOc1c(OC)cc(C(=O)NCC2(N(C)C)CCOCC2)cc1OC` [opiranserin], the IC50 in the data set on GlyT2 is 860 nM.
In the case of `CCCCCCCC/C=C\CCCCCCCC(=O)N[C@H](CCCCN)C(=O)O` [oleoyl-D-lysine], the “Effects on inflammatory and acute nociceptive pain thresholds” value in data set [4] is “no effects”.
For the molecule `NCC1(CC(=O)O)CCCCC1` [Gabapentin, reference compound], the “Peak reduction of response rate to acetone stimulus” value in the data set with CCI mice is given as 75%.

The term IC50 denotes the concentration needed to halve the response being measured.
